Hits are enriched below; roughly 2.2% of the tested compounds scored in any of these assays.
Scp-1 inhibitor: Scp-1 phosphatase inhibitors, primary screen, biochemical, colorimetric, uHTS | Recombinant Scp1, phosphopeptide, malachite green phosphate absorbance | inhibition, % at 20 µM | 0.88% of 340,000 active;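 active = inhibition above about 50% at 20 µM, limit read from the data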;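 also: plate controls were DMSO wells with enzyme for no effect and wells lacking enzyme for full effect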
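Test system: SCP-1 phosphatase catalytic domain, residues 76-261 | Compound dosing: One concentration, 20 µM, with 1.0% DMSO | Schedule: 45 min room-temperature reaction, 5 min colour, 30 min stabiliser | Detection: Absorbance at 630 nm | Read-out basis: % inhibition of SCP-1 phosphate liberation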
STEP block: STEP phosphatase inhibitors, primary screen, biochemical, fluorescence intensity, uHTS; Tyrosine-protein phosphatase non-receptor type 5 (Homo sapiens), P54829; recombinant STEP, OMFP fluorogenic substrate; inhibition, % at 20 µM; 0.25% of 360,000 active;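 active = inhibition at 20 µM, scaled per plate between control wells, above about 37%, limit read from the data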;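 also: 0% = DMSO with enzyme and substrate and 100% = substrate only without enzyme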
Target sequence (P54829 whole entry, looked up): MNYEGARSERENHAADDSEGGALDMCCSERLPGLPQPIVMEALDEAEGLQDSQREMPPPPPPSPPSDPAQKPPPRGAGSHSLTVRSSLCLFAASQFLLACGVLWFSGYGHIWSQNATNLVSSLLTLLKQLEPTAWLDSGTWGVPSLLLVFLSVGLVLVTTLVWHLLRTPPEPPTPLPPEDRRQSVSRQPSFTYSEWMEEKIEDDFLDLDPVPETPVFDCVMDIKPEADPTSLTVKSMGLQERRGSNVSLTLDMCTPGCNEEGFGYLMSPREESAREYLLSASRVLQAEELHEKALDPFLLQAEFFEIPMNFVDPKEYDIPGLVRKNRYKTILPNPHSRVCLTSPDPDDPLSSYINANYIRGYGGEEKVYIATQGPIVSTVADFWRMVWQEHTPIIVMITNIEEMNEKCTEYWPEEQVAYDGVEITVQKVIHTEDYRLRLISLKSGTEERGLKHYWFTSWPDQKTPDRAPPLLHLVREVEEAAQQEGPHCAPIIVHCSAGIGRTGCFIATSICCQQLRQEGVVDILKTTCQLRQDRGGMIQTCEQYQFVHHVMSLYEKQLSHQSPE
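System: STEP phosphatase, cell-free reaction; Buffer or medium: Bis-Tris pH 6.0 buffer with DTT, detergent; Incubation: 20 min at room temperature, dark; Measured by: fluorescence, 480/540 nm.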
LMPTP inh: LMPTP phosphatase inhibitors, primary screen, biochemical, fluorescence intensity, uHTS | Low molecular weight phosphotyrosine protein phosphatase (Homo sapiens), P24666 | recombinant LMPTP-A, OMFP fluorogenic substrate | inhibition, % at 20 µM | 0.22% of 360,000 active | AID 651560, 2012;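 active = compounds that cut the enzyme signal by at least half of the control window in the single-dose screen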;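 also: plate controls were DMSO wells with enzyme plus substrate for no effect and substrate without enzyme for full effect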
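material = LMPTP-A | quantity = 0.625 nM enzyme | reagent = OMFP substrate, 400 µM final | buffer or medium = Bis-Tris pH 6.0, DTT, detergent | detection = endpoint fluorescence intensity from OMFP dephosphorylation | dosing = single 20 µM dose | read-out basis = % inhibition relative to no-enzyme and uninhibited control wells | control set = no-enzyme and uninhibited controls | timing = 50 min at room temperature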
DNMT1 inh: human DNMT1 methyltransferase inhibitors, primary screen, biochemical, molecular beacon, fluorescence, HinP1I cleavage, uHTS; 0.83% of 360,000 active; inhibition (reported as % activation of signal), % at 10 µM; DNA (cytosine-5)-methyltransferase 1 (Homo sapiens), P26358; AID 588458, 2011; in the data active = inhibition above about 50%
SUMO1 PPI mod: modulators of SUMO1 protein-protein interactions, primary screen, biochemical, uHTS; Small ubiquitin-related modifier 1 (Homo sapiens), P63165; AID 602429, 2012; SUMO1 binding to a labelled peptide, TR-FRET, 1 h; inhibition, % at 20 µM; 0.33% of 360,000 active; in the data active = inhibition above about 37%
GRK2 aptamer HTS: compounds blocking aptamer binding on GRK2 – biochemical, human GRK2, bead flow cytometry, HTS, primary screen; Beta-adrenergic receptor kinase 1 (Homo sapiens), P25098; FAM-aptamer displacement from GRK2; inhibition of aptamer binding, % at 10 µM; 0.59% of 330,000 active; AID 488847, 2010;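 active = inhibition of aptamer binding above 40%, roughly 3 SD of noise, on plates passing a quality check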;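 also: median bead fluorescence of bound FAM aptamer so fluorescent compounds give negative values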
Scp-1 conf: Scp-1 phosphatase inhibitors, retest, confirmation, biochemical, colorimetric, single concentration; 61% of 2,500 active; recombinant SCP-1 catalytic domain, phosphate release, malachite green absorbance; shares compounds with Scp-1 inhibitor; inhibition, % at 20 µM;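 also: plate controls were DMSO with enzyme for no effect and buffer wells lacking enzyme for full effect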
MG interference: colorimetric readout interference by compounds, confirmation, artefact control for Scp-1 inhibitor project, biochemical, single concentration; apparent inhibition (interference), % at 20 µM; Colorimetric interference counterscreen, malachite green absorbance 630 nm; 2,500 tested, under 10 active; shares compounds with Scp-1 inhibitor; AID 540313, 2011;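 also: compounds added after enzyme reaction finished so only phosphate colour detection is probed; plate controls were DMSO wells with completed Scp-1 reaction for no effect and substrate wells lacking enzyme for full effect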
* = called active by the depositor.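 The calls were made as follows, unless noted: active = inhibition of at least 30% at 20 µM; inactive = the rest.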

What do the screens show for `COC(=O)c1sccc1NC(=O)CSc1ccccc1N`?
Scp-1 inhibitor: 58.3*; STEP block: -1.2; LMPTP inh: -0.4; DNMT1 inh: 0.0; SUMO1 PPI mod: 6.7; GRK2 aptamer HTS: 2.0; Scp-1 conf: -21.9; MG interference: -19.1

How did Cc1ccc(CN2CCC(C)(Oc3cccc(Cl)c3)C2)cc1 (stereo not drawn) do in these assays?
STEP block: -3.5; LMPTP inh: -1.2; DNMT1 inh: 2.8; SUMO1 PPI mod: -0.5

Results for COc1ccc2nc(NC(=O)c3cc(C)oc3C)sc2c1 ?
Scp-1 inhibitor: -3.1; STEP block: 0.2; LMPTP inh: 0.5; DNMT1 inh: -6.5; SUMO1 PPI mod: 1.4; GRK2 aptamer HTS: 1.0

What do the screens show for `O=C(C1CCCCC1)N1C[C@@H](O)[C@H](n2cc(-c3ccc(F)cc3)nn2)C[C@@H]1c1ccc(Cl)cc1`?
STEP block: 3.2; LMPTP inh: 0.9; DNMT1 inh: -4.2; SUMO1 PPI mod: 5.6

Results for CCC1SC2=NC(C)=C(C(=O)OCCOC)C(/C=C/c3ccccc3OC)N2C1=O (stereo not drawn) ?
Scp-1 inhibitor: 58.5*; STEP block: -4.4; LMPTP inh: 0.6; DNMT1 inh: -14.2; SUMO1 PPI mod: 2.2; GRK2 aptamer HTS: 0.0; Scp-1 conf: -35.1; MG interference: -25.2

What do the screens show for `COCCCN1C(=O)C(CC(=O)NCC2CCCCC2)CC(C(=O)N(C)C)=C1C` (stereo not drawn)?
STEP block: 1.1; LMPTP inh: -1.2; DNMT1 inh: 1.8; SUMO1 PPI mod: 3.4

Results for CC(C)CN(CC(C)C)S(=O)(=O)c1cc([N+](=O)[O-])ccc1N1CCCCCC1 ?
Scp-1 inhibitor: 51.6*; STEP block: 5.2; LMPTP inh: 4.5; DNMT1 inh: 2.6; SUMO1 PPI mod: -2.0; GRK2 aptamer HTS: 5.0; Scp-1 conf: -8.7; MG interference: -12.3

Results for Cc1cccc(C(=O)OCC(=O)NCc2ccc(Cl)cc2)c1 ?
STEP block: -3.1; LMPTP inh: -1.0; DNMT1 inh: 1.6; SUMO1 PPI mod: -1.5

What do the screens show for `CCC(=O)c1ccc(OCC(=O)OCC(=O)c2c(N)n(C)c(=O)n(C)c2=O)cc1`?
Scp-1 inhibitor: -3.9; STEP block: -0.7; LMPTP inh: -1.5; DNMT1 inh: 4.7; SUMO1 PPI mod: 1.5; GRK2 aptamer HTS: 3.0

How did Cc1cccc(NC(=O)CN2C(=O)N/C(=C\c3cccn3-c3cccc(C(=O)O)c3)C2=O)c1 do in these assays?
Scp-1 inhibitor: 18.3; STEP block: 2.6; LMPTP inh: -0.4; DNMT1 inh: 33.9; SUMO1 PPI mod: -13.8; GRK2 aptamer HTS: 3.0

How did c1cc(-c2ccc(N3CCOCC3)cc2)n2cnnc2c1 do in these assays?
STEP block: -1.4; LMPTP inh: -2.2; DNMT1 inh: 4.5; SUMO1 PPI mod: -39.2

How did Fc1cc(F)c(NC(=S)N2CCOCC2)c(F)c1 do in these assays?
Scp-1 inhibitor: 95.3*; STEP block: -1.1; LMPTP inh: -3.0; DNMT1 inh: -0.3; SUMO1 PPI mod: -4.7; GRK2 aptamer HTS: 0.0; Scp-1 conf: -5.6; MG interference: -12.8

Bioassay records as filed in PubChem BioAssay.
